Assay outcomes deposited in PubChem BioAssay by several laboratories.
The list is not random: actives were taken first. Their share in the collection is about 2.2%.
PfM18AAP inh-1: PfM18AAP enzyme inhibition; recombinant PfM18AAP, H-Glu-NHMec fluorogenic cleavage; inhibition, % at 7.35 µM; actives 1.2% (n = 290,000);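 active = inhibition above the campaign mean inhibition over all tested compounds plus 3 SD, cut at about 28% in these data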;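 note: 0% = plate median of test compound wells and 100% = 2 mM ZnCl2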
Neddyl block: inhibitors of human cullin neddylation; inhibition, % at 25 µM; AID 651699; TR-FRET cullin neddylation, biochemical; actives 0.58% (n = 360,000); P61081+Q13564; in the data active = inhibition above about 36%
HKDC1 inhibitor: inhibitors of human hexokinase HKDC1; actives 0.16% (n = 340,000); inhibition, % at 20 µM; recombinant HKDC1, G6PDH/diaphorase resazurin coupled fluorescence; Q2TB90;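 active = inhibition above about 35% when tested at 20 µM, limit read from the data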;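 note: plate controls were DMSO wells with enzyme for no effect and DMSO wells lacking enzyme for full effect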
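Test system: Recombinant HKDC1 (HK5) hexokinase enzyme, produced in-house | Input: HKDC1 at 5 µg/mL | Buffer or medium: Tris pH 8.0 buffer with MgCl2, Tween-20, BSA, BME | Schedule: 90 min reaction incubation at room temperature, dark | Technique: Resazurin-to-resorufin fluorescence via G6PDH and diaphorase coupling, 525/613 nm | Controls: DMSO wells with and without enzyme mix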
PfGluPho inh: PfG6PD (Plasmodium falciparum) enzyme inhibition; PfGluPho enzyme, NADPH resazurin-diaphorase fluorescence; inhibition, % at 20 µM; actives 0.78% (n = 350,000); AID 504690;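 active = inhibition reaching at least a set limit at 20 µM in the primary screen, cut at about 59% in these data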;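 note: 0% = DMSO wells with substrate and 100% = DMSO wells lacking glucose-6-phosphate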
PfM18AAP inh-2: PfM18AAP inhibition, confirmation; inhibition, % at 7.35 µM; recombinant PfM18AAP, H-Glu-NHMec fluorogenic cleavage; actives 28% (n = 2,400); shares compounds with PfM18AAP inh-1; AID 2170;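 active = mean inhibition over replicate wells above the hit cutoff set for the earlier primary screen, cut at about 29% in these data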;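 note: 0% = median of test compound wells and 100% = 2 mM ZnCl2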
CTSL1 counter: Cathepsin L (human) inhibition, confirmation. shares compounds with PfM18AAP inh-1. purified cathepsin L1, Z-Leu-Arg-MCA fluorescence. inhibition, % at 5.96 µM. 2,400 tested, under 10 active;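 active = average inhibition across replicates above the hit cutoff set in the earlier primary screen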;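 note: 0% = median of test compound wells and 100% = Z-Phe-Ala-diazomethylketone 1 µM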
Target sequence (P07711 whole entry, looked up): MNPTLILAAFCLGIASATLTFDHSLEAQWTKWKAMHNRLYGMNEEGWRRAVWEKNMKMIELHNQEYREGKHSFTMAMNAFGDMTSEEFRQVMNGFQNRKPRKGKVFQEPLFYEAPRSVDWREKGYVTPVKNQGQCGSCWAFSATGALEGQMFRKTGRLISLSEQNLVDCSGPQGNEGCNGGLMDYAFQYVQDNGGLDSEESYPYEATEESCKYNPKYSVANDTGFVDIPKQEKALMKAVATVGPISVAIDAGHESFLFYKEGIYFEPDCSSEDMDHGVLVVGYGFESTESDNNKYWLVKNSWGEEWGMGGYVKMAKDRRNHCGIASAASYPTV
PfGluPho conf: PfG6PD inhibition, single-dose confirmed | inhibition, % at 20 µM | recombinant PfGluPho, NADPH-diaphorase-resazurin fluorescence | actives 34% (n = 2,400) | AID 504753 | shares compounds with PfGluPho inh;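 active = inhibition of at least 50% at 20 µM in any single replicate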;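 note: 0% = DMSO with substrate and 100% = DMSO lacking glucose-6-phosphate substrate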
Diaph ctr 10uM: diaphorase inhibition or oxidation at 10 uM NADPH; actives 39% (n = 820); AID 504862; inhibition, % at 20 µM; diaphorase-coupled resazurin reduction, fluorescence, NADPH 10 uM; shares compounds with PfGluPho inh;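 active = average inhibition reaching 50% or more with the compound at 20 µM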;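 note: resorufin red fluorescence formed as diaphorase reduces resazurin using NADPH; 0% = DMSO with enzyme and 100% = DMSO without enzyme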
Diaphorase 30uM: counter-screen for P. falciparum G6PD inhibitors: diaphorase inhibitors, oxidizers. actives 29% (n = 820). inhibition, % at 20 µM. shares compounds with PfGluPho inh. Diaphorase/resazurin coupled assay, resorufin fluorescence, 30 uM NADPH;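 active = inhibition averaging 50% or more, tested at 20 µM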;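 note: 0% = DMSO with enzyme and 100% = DMSO wells lacking diaphorase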
Neddyl inh conf: confirmation of human cullin neddylation inhibitors; shares compounds with Neddyl block; TR-FRET cullin neddylation biochemical assay; calls only at 25 µM; actives 13% (n = 1,800); AID 652217; in the data active = inhibition above about 40%;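 note: neddylation substrate is the cullin 1 ring ligase complex with SKP2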
Numbers without * were called inactive; i = inactive; x = no result shown; + = active, no number.

SMILES | PfM18AAP inh-1 | Neddyl block | HKDC1 inhibitor | PfGluPho inh | PfM18AAP inh-2 | CTSL1 counter | PfGluPho conf | Neddyl inh conf | others
N=c1c(S(=O)(=O)c2ccccc2)cc2c(=O)n3ccccc3nc2n1CCCN1CCOCC1 | 34* | 63* | -3 | 5 | -30 | -4 | x | i
Cc1ccc(NS(=O)(=O)c2cc(NC(=O)c3ccc4c(c3)NC(=O)CS4)ccc2Cl)c(C)c1 | 32* | 48* | -2 | 45 | -24 | -10 | x | i
COc1ccccc1C#Cc1cnc2c(c1)C(=O)N([C@H](C)CO)C[C@H](C)[C@@H](CN(C)S(=O)(=O)c1cn(C)cn1)O2 | x | 19 | x | 24 | x | x | x | x
Cc1ccccc1NC(=O)NNC(=O)c1ccc2ccccc2c1O | 34* | 42* | 11 | -32 | 4 | 4 | x | +
CC(C)c1ccc(Nc2ccc(C(=O)O)cc2[N+](=O)[O-])cc1 | -5 | -59 | 1 | -10 | x | x | x | x
Cc1snc2sc(C(=O)c3ccc(F)cc3)c(N)c12 | 41* | -4 | -6 | -2 | -38 | 5 | x | x
CCOc1ccc(NC(=O)c2sc3nc(N4CCOCC4)c4c(c3c2N)CCCC4)cc1 | 43* | -20 | 1 | 42 | 15 | 5 | x | x
OCCN1CCN(C(=S)c2ccc(Cl)c(Cl)c2)CC1 | 49* | 8 | -3 | 64* | 5 | -5 | 53* | x | Diaph ctr 10uM=-13;Diaphorase 30uM=-1
COc1ccc(NC(=O)NNC(=O)c2ccc3ccccc3c2O)cc1OC | 39* | 35* | 11 | -19 | 12 | -1 | x | i
CN(C(=O)COC(=O)c1ccc(Cl)c(S(=O)(=O)NCc2ccccc2)c1)C1CCS(=O)(=O)C1 (stereo unspecified) | x | 12 | -5 | -6 | x | x | x | x
COc1ccccc1NC(=O)NNC(=O)c1ccc2ccccc2c1O | 33* | 40* | 13 | -5 | 4 | 0 | x | i
CC(C)NC(=O)C1(C)CN(S(C)(=O)=O)CC(=O)N1C1CCN(Cc2ccccc2)CC1 (stereo unspecified) | x | 3 | x | x | x | x | x | x
CSc1nc2c(c(=O)[nH]c(=O)n2C)n1Cc1ccccc1Cl | -1 | -10 | 0 | 11 | x | x | x | x
COc1cc(C2Nc3ccc4ncccc4c3C3=C2C(=O)CCC3)cc(OC)c1O (stereo unspecified) | 43* | -2 | 15 | 69* | -5 | 2 | 29 | x
NC(=O)/C(=C/c1ccco1)C(N)=S | 42* | 68* | -2 | 48 | -15 | -1 | x | i
Cc1oc2ccc(O)cc2c1C(=O)c1ccc([N+](=O)[O-])cc1 | 2 | -44 | -5 | 54 | x | x | x | x
COc1ccc(CNC(=O)COC(=O)c2[nH]c(C)c(C(C)=O)c2C)cc1OC | x | -19 | -3 | -4 | x | x | x | x
O=C(Nn1cnnc1)C(Sc1ccccc1)c1ccccc1 (stereo unspecified) | 48* | -7 | 5 | -4 | 34* | -2 | x | x
c1ccc2c(CNc3ccc(CNc4ncn[nH]4)cc3)cccc2c1 | 17 | -5 | 7 | 15 | x | x | x | x
NNc1nc2ccccc2c(=O)n1Cc1ccccc1 | 54* | 41* | -1 | 51 | 39* | 3 | x | i
Oc1ccc(NCc2ccc(OCc3ccccc3)cc2)cc1 | 46* | -29 | 10 | 66* | -29 | -2 | 26 | x
Cc1ccc(C2CC(=O)Oc3cc(C)c(Br)c(C)c32)cc1 (stereo unspecified) | x | -9 | 9 | 15 | x | x | x | x
C[C@H](NC(=O)c1cc2c(cn1)[nH]c1ccccc12)C(=O)O | 51* | 42* | -16 | 98* | 27 | 6 | 62* | + | Diaph ctr 10uM=-4;Diaphorase 30uM=-11
COc1ccc(S(=O)(=O)N2CCOCC2)cc1NC(=O)COC(=O)C1CC1C (stereo unspecified) | x | -1 | -5 | -1 | x | x | x | x
